From paper PMC9321909 (British Journal of Haematology, 2022)

Experiments:
[1] = test system: relapsed/refractory B‐cell malignancies; test: Anti-tumour activity assessment by disease-specific tumour response criteria; assay type: in vivo, human (Chinese patients)
Outline: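 Oral test compound at 320 mg QD or 160 mg BID until progression or unacceptable toxicity. Investigators assessed response every 12 weeks for one year after the first dose, then every 24 weeks. Criteria were iwCLL for CLL, NCI Working Group NHL criteria for SLL, FL, MZL and MCL, and International Workshops on WM criteria for WM. 95% CIs for rates were computed by Clopper–Pearson.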

[2] = assay type: in vivo, human (Chinese patients)
[3] = part I, 160 mg BID, CLL/SLL (n = 5)
[4] = part I, 160 mg BID, NHL (n = 5)
[5] = part I, 160 mg BID, Total (N = 11)
[6] = part I, 320 mg QD, CLL/SLL (n = 4)
[7] = part I, 320 mg QD, Total (N = 10)

Compound: C=CC(=O)N1CCC([C@@H]2CCNc3c(C(N)=O)c(-c4ccc(Oc5ccccc5)cc4)nn32)CC1 [zanubrutinib]
- Best overall response: CR ([1]; CLL/SLL (n = 9)): 3 (33.3) n (%)
- Best overall response: CRi ([1]; CLL/SLL (n = 9)): 0 (0.0) n (%)
- Best overall response: Discontinued prior to first assessment ([1]; CLL/SLL (n = 9)): 0 (0.0) n (%)
- Best overall response: MR ([1]; CLL/SLL (n = 9)): 0 (0.0) n (%)
- Best overall response: PD ([1]; CLL/SLL (n = 9)): 0 (0.0) n (%)
- Best overall response: PR ([1]; CLL/SLL (n = 9)): 5 (55.6) n (%)
- Best overall response: PR‐L ([1]; CLL/SLL (n = 9)): 1 (11.1) n (%)
- Best overall response: Stable disease ([1]; CLL/SLL (n = 9)): 0 (0.0) n (%)
- Best overall response: VGPR ([1]; CLL/SLL (n = 9)): 0 (0.0) n (%)
- Complete response rate ([1]; CLL/SLL (n = 9)): 3 (33.3) n (%)
- Overall response rate ([1]; CLL/SLL (n = 9)): 9 (100.0) n (%)
- Partial response rate (PR or better) ([1]; CLL/SLL (n = 9)): 8 (88.9) n (%)
- median PFS ([1]; CLL/SLL patients): 44.3 months
- Best overall response: CR ([1]; FL (n = 26)): 4 (15.4) n (%)
- Best overall response: CRi ([1]; FL (n = 26)): 0 (0.0) n (%)
- Best overall response: Discontinued prior to first assessment ([1]; FL (n = 26)): 3 (11.5) n (%)
- Best overall response: MR ([1]; FL (n = 26)): 0 (0.0) n (%)
- Best overall response: PD ([1]; FL (n = 26)): 4 (15.4) n (%)
- Best overall response: PR ([1]; FL (n = 26)): 8 (30.8) n (%)
- Best overall response: PR‐L ([1]; FL (n = 26)): 0 (0.0) n (%)
- Best overall response: Stable disease ([1]; FL (n = 26)): 7 (26.9) n (%)
- Best overall response: VGPR ([1]; FL (n = 26)): 0 (0.0) n (%)
- Complete response rate ([1]; FL (n = 26)): 4 (15.4) n (%)
- Overall response rate ([1]; FL (n = 26)): 12 (46.2) n (%)
- Partial response rate (PR or better) ([1]; FL (n = 26)): 12 (46.2) n (%)
- Best overall response: CR ([1]; MCL (n = 2)): 1 (50.0) n (%)
- Best overall response: CRi ([1]; MCL (n = 2)): 0 (0.0) n (%)
- Best overall response: Discontinued prior to first assessment ([1]; MCL (n = 2)): 0 (0.0) n (%)
- Best overall response: MR ([1]; MCL (n = 2)): 0 (0.0) n (%)
- Best overall response: PD ([1]; MCL (n = 2)): 0 (0.0) n (%)
- Best overall response: PR ([1]; MCL (n = 2)): 0 (0.0) n (%)
- Best overall response: PR‐L ([1]; MCL (n = 2)): 0 (0.0) n (%)
- Best overall response: Stable disease ([1]; MCL (n = 2)): 1 (50.0) n (%)
- Best overall response: VGPR ([1]; MCL (n = 2)): 0 (0.0) n (%)
- Complete response rate ([1]; MCL (n = 2)): 1 (50.0) n (%)
- Overall response rate ([1]; MCL (n = 2)): 1 (50.0) n (%)
- Partial response rate (PR or better) ([1]; MCL (n = 2)): 1 (50.0) n (%)
- Best overall response: CR ([1]; MZL (n = 5)): 0 (0.0) n (%)
- Best overall response: CRi ([1]; MZL (n = 5)): 0 (0.0) n (%)
- Best overall response: Discontinued prior to first assessment ([1]; MZL (n = 5)): 2 (40.0) n (%)
- Best overall response: MR ([1]; MZL (n = 5)): 0 (0.0) n (%)
- Best overall response: PD ([1]; MZL (n = 5)): 0 (0.0) n (%)
- Best overall response: PR ([1]; MZL (n = 5)): 0 (0.0) n (%)
- Best overall response: PR‐L ([1]; MZL (n = 5)): 0 (0.0) n (%)
- Best overall response: Stable disease ([1]; MZL (n = 5)): 3 (60.0) n (%)
- Best overall response: VGPR ([1]; MZL (n = 5)): 0 (0.0) n (%)
- Complete response rate ([1]; MZL (n = 5)): 0 (0.0) n (%)
- Overall response rate ([1]; MZL (n = 5)): 0 (0.0) n (%)
- Partial response rate (PR or better) ([1]; MZL (n = 5)): 0 (0.0) n (%)
- Best overall response: CR ([1]; Total (N = 44)): 8 (18.2) n (%)
- Best overall response: CRi ([1]; Total (N = 44)): 0 (0.0) n (%)
- Best overall response: Discontinued prior to first assessment ([1]; Total (N = 44)): 5 (11.4) n (%)
- Best overall response: MR ([1]; Total (N = 44)): 0 (0.0) n (%)
- Best overall response: PD ([1]; Total (N = 44)): 4 (9.1) n (%)
- Best overall response: PR ([1]; Total (N = 44)): 14 (31.8) n (%)
- Best overall response: PR‐L ([1]; Total (N = 44)): 1 (2.3) n (%)
- Best overall response: Stable disease ([1]; Total (N = 44)): 12 (27.3) n (%)
- Best overall response: VGPR ([1]; Total (N = 44)): 0 (0.0) n (%)
- Complete response rate ([1]; Total (N = 44)): 8 (18.2) n (%)
- Overall response rate ([1]; Total (N = 44)): 23 (52.3) n (%)
- Partial response rate (PR or better) ([1]; Total (N = 44)): 22 (50.0) n (%)
- Best overall response: CR ([1]; WM (n = 2)): 0 (0.0) n (%)
- Best overall response: CRi ([1]; WM (n = 2)): 0 (0.0) n (%)
- Best overall response: Discontinued prior to first assessment ([1]; WM (n = 2)): 0 (0.0) n (%)
- Best overall response: MR ([1]; WM (n = 2)): 0 (0.0) n (%)
- Best overall response: PD ([1]; WM (n = 2)): 0 (0.0) n (%)
- Best overall response: PR ([1]; WM (n = 2)): 1 (50.0) n (%)
- Best overall response: PR‐L ([1]; WM (n = 2)): 0 (0.0) n (%)
- Best overall response: Stable disease ([1]; WM (n = 2)): 1 (50.0) n (%)
- Best overall response: VGPR ([1]; WM (n = 2)): 0 (0.0) n (%)
- Complete response rate ([1]; WM (n = 2)): 0 (0.0) n (%)
- Overall response rate ([1]; WM (n = 2)): 1 (50.0) n (%)
- Partial response rate (PR or better) ([1]; WM (n = 2)): 1 (50.0) n (%)
- complete response rate (CRR) ([1]; all 44 patients): 18.2%
- overall response rate (ORR) ([1]; all 44 patients): 52.3%
- median PFS ([1]; all patients): 16.4 months
- median DOR (PR‐L or better) ([1]; all responders): 13.9 months
- median time to response ([1]; all subtypes, responders (n = 23)): 2.8 months
- Complete response rate [1, 3]: 2 (40.0) n (%)
- Overall response rate [1, 3]: 5 (100.0) n (%)
- Partial response rate (PR or better) [1, 3]: 4 (80.0) n (%)
- Complete response rate [1, 4]: 1 (20.0) n (%)
- Overall response rate [1, 4]: 3 (60.0) n (%)
- Partial response rate (PR or better) [1, 4]: 3 (60.0) n (%)
- Complete response rate [1, 5]: 3 (27.3) n (%)
- Overall response rate [1, 5]: 8 (72.7) n (%)
- Partial response rate (PR or better) [1, 5]: 7 (63.6) n (%)
- Complete response rate ([1]; part I, 160 mg BID, WM (n = 1)): 0 (0.0) n (%)
- Overall response rate ([1]; part I, 160 mg BID, WM (n = 1)): 0 (0.0) n (%)
- Partial response rate (PR or better) ([1]; part I, 160 mg BID, WM (n = 1)): 0 (0.0) n (%)
- Complete response rate [1, 6]: 1 (25.0) n (%)
- Overall response rate [1, 6]: 4 (100.0) n (%)
- Partial response rate (PR or better) [1, 6]: 4 (100.0) n (%)
- Complete response rate ([1]; part I, 320 mg QD, NHL (n = 5)): 1 (20.0) n (%)
- Overall response rate ([1]; part I, 320 mg QD, NHL (n = 5)): 3 (60.0) n (%)
- Partial response rate (PR or better) ([1]; part I, 320 mg QD, NHL (n = 5)): 3 (60.0) n (%)
- Complete response rate [1, 7]: 2 (20.0) n (%)
- Overall response rate [1, 7]: 8 (80.0) n (%)
- Partial response rate (PR or better) [1, 7]: 8 (80.0) n (%)
- Complete response rate ([1]; part I, 320 mg QD, WM (n = 1)): 0 (0.0) n (%)
- Overall response rate ([1]; part I, 320 mg QD, WM (n = 1)): 1 (100.0) n (%)
- Partial response rate (PR or better) ([1]; part I, 320 mg QD, WM (n = 1)): 1 (100.0) n (%)
- Study day at disease progression ([1]; patient 101 016, FL): Day 162
- Study day at disease progression ([1]; patient 102 002, CLL): Day 672
- BOR by investigator ([1]; patient 102 004, WM): Stable disease
- Study day at disease progression ([1]; patient 102 004, WM): Day 336
- BOR by investigator ([1]; patient 102 006, CLL): PR‐L
- Study day at disease progression ([1]; patient 102 006, CLL): Day 1345
- CRR ([1]; patients with CLL/SLL): 33.3%
- median overall survival ([1]; total population): not reached
- half-life ([2]; human, plasma, oral): 138 to 204 min
- time of C max post dose ([2]; oral 160 mg and 320 mg doses): ~ 2 h
